pIC50: −log10 of the molar value. Converted amounts (≈) assume the structure as drawn. Values belong to the molecule of their own block, whether it stands above or below them. The source made the active and inactive calls. The rule behind the calls is not given here.
Key:
Protein smoothened = Protein smoothened (Mus musculus, UniProt P56726); assay: Inhibition of smo-mediated hedgehog signaling pathway in mouse ASZ001 cells assessed as decrease in Gli1 mRNA expression after 48 hrs by qPCR method; format: cell-based
Protein smoothened, sequence (P56726 whole entry): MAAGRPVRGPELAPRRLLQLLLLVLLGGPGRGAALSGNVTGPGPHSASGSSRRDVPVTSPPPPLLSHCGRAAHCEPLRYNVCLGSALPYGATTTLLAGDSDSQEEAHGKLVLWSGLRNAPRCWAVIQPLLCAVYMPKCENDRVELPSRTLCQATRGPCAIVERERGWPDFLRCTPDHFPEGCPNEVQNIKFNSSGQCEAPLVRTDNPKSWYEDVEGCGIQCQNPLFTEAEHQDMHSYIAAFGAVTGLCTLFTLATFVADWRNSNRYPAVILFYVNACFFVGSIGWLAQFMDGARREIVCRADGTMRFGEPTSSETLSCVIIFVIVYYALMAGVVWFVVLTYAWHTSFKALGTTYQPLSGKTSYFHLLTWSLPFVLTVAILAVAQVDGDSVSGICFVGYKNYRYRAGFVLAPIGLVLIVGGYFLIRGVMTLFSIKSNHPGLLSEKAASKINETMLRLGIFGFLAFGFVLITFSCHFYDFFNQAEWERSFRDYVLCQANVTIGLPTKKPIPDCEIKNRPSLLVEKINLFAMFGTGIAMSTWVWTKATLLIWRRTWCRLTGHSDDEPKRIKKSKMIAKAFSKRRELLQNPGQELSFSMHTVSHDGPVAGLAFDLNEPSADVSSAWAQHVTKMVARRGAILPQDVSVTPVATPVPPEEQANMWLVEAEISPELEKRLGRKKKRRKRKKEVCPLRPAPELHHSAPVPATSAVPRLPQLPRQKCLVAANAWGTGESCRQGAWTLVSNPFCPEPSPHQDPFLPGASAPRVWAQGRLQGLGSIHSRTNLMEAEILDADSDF
Method in brief: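 Gli1 mRNA measured by qPCR after 48 h incubation with compound, normalized to actin as internal control. Concentrations judged cytotoxic (by visual assessment and/or a significant drop in actin expression) were excluded from analysis. IC50 given as mean ± SEM of at least two separate experiments, each in triplicate.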

[1] = target: Voltage-gated inwardly rectifying potassium channel KCNH2 (Homo sapiens, UniProt Q12809); assay: Inhibition of human ERG
Voltage-gated inwardly rectifying potassium channel KCNH2, sequence (Q12809 whole entry): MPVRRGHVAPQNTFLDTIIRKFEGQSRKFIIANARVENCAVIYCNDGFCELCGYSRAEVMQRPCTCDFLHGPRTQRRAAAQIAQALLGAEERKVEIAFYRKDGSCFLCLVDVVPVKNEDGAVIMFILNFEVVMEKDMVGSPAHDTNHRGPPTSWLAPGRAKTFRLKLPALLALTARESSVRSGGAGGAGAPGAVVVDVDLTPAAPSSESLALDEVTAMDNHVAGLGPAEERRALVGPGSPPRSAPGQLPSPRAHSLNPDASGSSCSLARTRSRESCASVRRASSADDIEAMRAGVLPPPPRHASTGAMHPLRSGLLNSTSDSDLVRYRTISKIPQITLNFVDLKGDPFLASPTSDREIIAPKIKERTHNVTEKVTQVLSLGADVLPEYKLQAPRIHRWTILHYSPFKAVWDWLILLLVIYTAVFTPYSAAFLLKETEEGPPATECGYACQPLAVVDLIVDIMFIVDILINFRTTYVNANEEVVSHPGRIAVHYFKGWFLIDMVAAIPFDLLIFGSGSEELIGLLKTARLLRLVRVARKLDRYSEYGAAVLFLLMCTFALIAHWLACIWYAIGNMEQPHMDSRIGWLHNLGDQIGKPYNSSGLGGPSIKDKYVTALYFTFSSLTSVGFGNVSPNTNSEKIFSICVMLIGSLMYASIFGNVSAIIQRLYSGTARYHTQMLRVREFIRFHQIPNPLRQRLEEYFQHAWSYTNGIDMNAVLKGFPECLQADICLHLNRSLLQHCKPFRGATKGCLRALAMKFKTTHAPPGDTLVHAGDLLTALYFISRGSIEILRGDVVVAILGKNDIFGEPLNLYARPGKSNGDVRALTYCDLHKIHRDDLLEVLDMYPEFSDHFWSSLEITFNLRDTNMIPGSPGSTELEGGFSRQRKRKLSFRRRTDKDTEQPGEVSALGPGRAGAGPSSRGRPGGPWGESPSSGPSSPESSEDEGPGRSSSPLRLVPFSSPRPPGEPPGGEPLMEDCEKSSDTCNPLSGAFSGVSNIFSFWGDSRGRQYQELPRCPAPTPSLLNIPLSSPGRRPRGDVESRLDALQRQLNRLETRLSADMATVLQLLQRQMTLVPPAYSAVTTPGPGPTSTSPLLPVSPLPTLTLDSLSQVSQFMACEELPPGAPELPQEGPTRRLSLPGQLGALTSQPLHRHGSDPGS

Cytochrome P450 3A4 = Cytochrome P450 3A4 (Homo sapiens, UniProt P08684); assay: Inhibition of CYP3A4 (unknown origin) using midazolam as substrate by UPLC-MS/MS analysis; format: ADME
Cytochrome P450 3A4, sequence (P08684 whole entry): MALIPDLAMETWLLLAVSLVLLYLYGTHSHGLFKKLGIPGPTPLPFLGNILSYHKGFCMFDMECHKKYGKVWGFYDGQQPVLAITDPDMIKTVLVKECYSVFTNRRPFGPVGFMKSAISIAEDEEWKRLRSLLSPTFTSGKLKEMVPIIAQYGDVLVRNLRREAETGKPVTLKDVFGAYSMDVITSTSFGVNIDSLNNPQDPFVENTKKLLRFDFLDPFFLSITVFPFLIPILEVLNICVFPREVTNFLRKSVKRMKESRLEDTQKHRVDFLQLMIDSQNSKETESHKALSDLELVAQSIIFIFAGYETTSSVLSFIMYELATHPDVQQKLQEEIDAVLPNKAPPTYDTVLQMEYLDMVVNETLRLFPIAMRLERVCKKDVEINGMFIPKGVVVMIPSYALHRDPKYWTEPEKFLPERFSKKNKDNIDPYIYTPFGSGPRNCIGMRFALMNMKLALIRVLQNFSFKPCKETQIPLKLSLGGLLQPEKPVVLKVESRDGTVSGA

Medulloblastoma cell = assay: Antiproliferative activity against medulloblastoma cells derived from conditional patched knockout mouse after 48 hrs by [3H]-thymidine incorporation assay; format: functional
Method in brief: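 Cells are MERP medulloblastoma cells isolated from Math1-Cre-ER;Ptcfl/fl mouse tumors and cultured in vitro. Compounds were incubated for 48 h before the growth read-out. GI50 is the mean ± SEM of at least two separate experiments, each run in triplicate.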

[2] = Half life in human liver microsomes at 1 uM by UPLC-MS/MS analysis; format: ADME, Microsome
[3] = Kinetic solubility of the compound in PBS at pH 7.4 by UPLC-MS/MS analysis; format: physicochemical; conditions: read-out: Kinetic_solubility
[4] = Intrinsic clearance in human liver microsomes at 1 uM by UPLC-MS/MS analysis; format: ADME, Microsome
Mus musculus = organism: Mus musculus; assay: Antiproliferative activity against mouse ASZ001 cells measured after 48 hrs by MTS/PMS assay; format: functional, cell-based

Structure (SMILES): COc1cccc(C(=O)Nc2ccc(N3CCN(c4ccc(OC[C@@H]5CO[C@](C)(c6ccc(Cl)cc6Cl)O5)cc4)CC3)cc2)c1
pIC50 (Protein smoothened): 5.24

Structure (SMILES): CCC(C)n1ncn(-c2ccc(N3CCN(c4ccc(OCC5COC(Cn6cncn6)(c6ccc(Cl)cc6Cl)O5)cc4)CC3)cc2)c1=O (configuration not stated) [ITRACONAZOLE]
inhibition (INH) [1]: < 1%

pIC50 (Protein smoothened): < 5.00
Structure (SMILES): C[C@@]1(c2ccc(Cl)cc2Cl)OC[C@@H](COc2ccc(N3CCN(c4ccc(NC(=O)c5ccc(O)cc5)cc4)CC3)cc2)O1

pIC50 (Protein smoothened): < 5.00
Structure (SMILES): C[C@]1(c2ccc(Cl)cc2Cl)OC[C@@H](COc2ccc(N3CCN(c4ccc(NC(=O)c5ccccc5)cc4)CC3)cc2)O1

pIC50 (Protein smoothened): < 5.00
Structure (SMILES): C[C@]1(c2ccc(Cl)cc2Cl)OC[C@@H](COc2ccc(N3CCN(c4ccc(NC(=O)c5ccc6ccccc6c5)cc4)CC3)cc2)O1

Structure (SMILES): C[C@]1(c2ccc(Cl)cc2Cl)OC[C@@H](COc2ccc(N3CCN(c4ccc(NC(=O)c5cccnc5)cc4)CC3)cc2)O1
inhibition (INH) [1]: < 1% | IC50 (Cytochrome P450 3A4): > 20 µM | GI50 (Medulloblastoma cell): 1.1 µM | t1/2 [2]: 8.9 min | solubility kinetic [3]: 6.9 nM (≈ 4.27 ng/mL)

Structure (SMILES): C[C@]1(c2ccc(Cl)cc2Cl)OC[C@@H](COc2ccc(N3CCN(c4ccc(NC(=O)c5ccccc5O)cc4)CC3)cc2)O1
pIC50 (Protein smoothened): 5.66

Structure (SMILES): C[C@]1(c2ccc(Cl)cc2Cl)OC[C@@H](COc2ccc(N3CCN(c4ccc(N)cc4)CC3)cc2)O1
pIC50 (Protein smoothened): 6.41

Structure (SMILES): C[C@]1(c2ccc(Cl)cc2Cl)OC[C@@H](COc2ccc(N3CCN(c4ccc(NC(=O)c5ccc(O)cc5)cc4)CC3)cc2)O1
pIC50 (Protein smoothened): 5.52

pIC50 (Protein smoothened): < 5.00
Structure (SMILES): C[C@@]1(c2ccc(Cl)cc2Cl)OC[C@@H](COc2ccc(N3CCN(c4ccc(NC(=O)c5ccccc5)cc4)CC3)cc2)O1

Structure (SMILES): CC[C@@H](C)n1ncn(-c2ccc(N3CCN(c4ccc(OC[C@@H]5CO[C@@](C)(c6ccc(Cl)cc6Cl)O5)cc4)CC3)cc2)c1=O (relative stereo)
IC50 (Cytochrome P450 3A4): 1.02 µM | solubility kinetic [3]: 1560 nM (≈ 996 ng/mL)

pIC50 (Protein smoothened): < 5.00
Structure (SMILES): C[C@]1(c2ccc(Cl)cc2Cl)OC[C@@H](COc2ccc(N3CCN(c4ccc(NC(=O)c5ccoc5)cc4)CC3)cc2)O1

Structure (SMILES): CC[C@@H](C)n1ncn(-c2ccc(N3CCN(c4ccc(OC[C@@H]5CO[C@](C)(c6ccc(Cl)cc6Cl)O5)cc4)CC3)cc2)c1=O (relative stereo)
IC50 (Cytochrome P450 3A4): > 20 µM | solubility kinetic [3]: 800 nM (≈ 511 ng/mL)

Structure (SMILES): C[C@@]1(c2ccc(Cl)cc2Cl)OC[C@@H](COc2ccc(N3CCN(c4ccc([N+](=O)[O-])cc4)CC3)cc2)O1
pIC50 (Protein smoothened): 6.51

Structure (SMILES): C[C@]1(c2ccc(Cl)cc2Cl)OC[C@@H](COc2ccc(N3CCN(c4ccc(NC(=O)c5ccccn5)cc4)CC3)cc2)O1
pIC50 (Protein smoothened): 5.41

pIC50 (Protein smoothened): < 5.00
Structure (SMILES): C[C@@]1(c2ccc(Cl)cc2Cl)OC[C@@H](COc2ccc(N3CCN(c4ccc(NC(=O)c5ccc6ccccc6c5)cc4)CC3)cc2)O1

Structure (SMILES): C[C@@]1(c2ccc(Cl)cc2Cl)OC[C@@H](COc2ccc(N3CCN(c4ccc(NC(=O)c5cccc(O)c5)cc4)CC3)cc2)O1
CLH [4]: < 3 µL/min/mg | inhibition (INH) [1]: 1.2% | IC50 (Cytochrome P450 3A4): > 30 µM | GI50 (Medulloblastoma cell): 2.8 µM | t1/2 [2]: > 231 min | solubility kinetic [3]: 1.4 nM (≈ 0.888 ng/mL)

Structure (SMILES): C[C@]1(c2ccc(Cl)cc2Cl)OC[C@@H](COc2ccc(N3CCN(c4ccc(-n5cn[nH]c5=O)cc4)CC3)cc2)O1
pIC50 (Protein smoothened): 6.68

pIC50 (Protein smoothened): < 5.00
Structure (SMILES): C[C@]1(c2ccc(Cl)cc2Cl)OC[C@@H](COc2ccc(N3CCN(c4ccc(NC(=O)c5cccc(Cl)c5)cc4)CC3)cc2)O1

Structure (SMILES): C[C@@]1(c2ccc(Cl)cc2Cl)OC[C@@H](COc2ccc(N3CCN(c4ccc(NC(=O)c5cccnc5)cc4)CC3)cc2)O1
IC50 (Cytochrome P450 3A4): > 30 µM | GI50 (Medulloblastoma cell): > 10 µM | t1/2 [2]: 59.9 min | solubility kinetic [3]: 4.2 nM (≈ 2.6 ng/mL)

Structure (SMILES): C[C@]1(c2ccc(Cl)cc2Cl)OC[C@@H](COc2ccc(N3CCN(c4ccc(NC(=O)c5cccc(O)c5)cc4)CC3)cc2)O1
inhibition (INH) [1]: < 1% | IC50 (Cytochrome P450 3A4): 11.4 µM | Activity (Mus musculus): Active | GI50 (Medulloblastoma cell): 0.35 µM | t1/2 [2]: 19.9 min | solubility kinetic [3]: 1.6 nM (≈ 1.02 ng/mL)

pIC50 (Protein smoothened): < 5.00
Structure (SMILES): C[C@@]1(c2ccc(Cl)cc2Cl)OC[C@@H](COc2ccc(N3CCN(c4ccc(NC(=O)c5ccncc5)cc4)CC3)cc2)O1

Structure (SMILES): C[C@]1(c2ccc(Cl)cc2Cl)OC[C@@H](COc2ccc(N3CCN(c4ccc(NC(=O)NN)cc4)CC3)cc2)O1
IC50 (Cytochrome P450 3A4): > 30 µM | GI50 (Medulloblastoma cell): 2.8 µM | t1/2 [2]: 11.5 min | solubility kinetic [3]: 1.4 nM (≈ 0.801 ng/mL)

Structure (SMILES): C[C@@]1(c2ccc(Cl)cc2Cl)OC[C@@H](COc2ccc(N3CCN(c4ccc(NC(=O)NN)cc4)CC3)cc2)O1
inhibition (INH) [1]: 2.2% | IC50 (Cytochrome P450 3A4): > 30 µM | GI50 (Medulloblastoma cell): 0.5 µM | t1/2 [2]: 20.1 min | solubility kinetic [3]: 9.3 nM (≈ 5.32 ng/mL)

Structure (SMILES): C[C@@]1(c2ccc(Cl)cc2Cl)OC[C@@H](COc2ccc(N3CCN(c4ccc(N)cc4)CC3)cc2)O1
pIC50 (Protein smoothened): 6.04

pIC50 (Protein smoothened): < 5.00
Structure (SMILES): C[C@@]1(c2ccc(Cl)cc2Cl)OC[C@@H](COc2ccc(N3CCN(c4ccc(NC(=O)c5ccccn5)cc4)CC3)cc2)O1

pIC50 (Protein smoothened): < 5.00
Structure (SMILES): C[C@]1(c2ccc(Cl)cc2Cl)OC[C@@H](COc2ccc(N3CCN(c4ccc(NC(=O)c5ccncc5)cc4)CC3)cc2)O1

Structure (SMILES): C[C@]1(c2ccc(Cl)cc2Cl)OC[C@@H](COc2ccc(N3CCN(c4ccc([N+](=O)[O-])cc4)CC3)cc2)O1
pIC50 (Protein smoothened): 6.59

Structure (SMILES): C[C@@]1(c2ccc(Cl)cc2Cl)OC[C@@H](COc2ccc(N3CCN(c4ccc(-n5cn[nH]c5=O)cc4)CC3)cc2)O1
pIC50 (Protein smoothened): 6.85

Structure (SMILES): CC(=O)c1cccc(C(=O)Nc2ccc(N3CCN(c4ccc(OC[C@@H]5CO[C@](C)(c6ccc(Cl)cc6Cl)O5)cc4)CC3)cc2)c1
inhibition (INH) [1]: < 1% | IC50 (Cytochrome P450 3A4): > 30 µM | Activity (Mus musculus): Active | t1/2 [2]: 11.4 min | solubility kinetic [3]: 1.4 nM (≈ 0.925 ng/mL)

pIC50 (Protein smoothened): < 5.00
Structure (SMILES): C[C@]1(c2ccc(Cl)cc2Cl)OC[C@@H](COc2ccc(N3CCN(c4ccc(NC(=O)c5ccsc5)cc4)CC3)cc2)O1

pIC50 (Protein smoothened): < 5.00
Structure (SMILES): C[C@@]1(c2ccc(Cl)cc2Cl)OC[C@@H](COc2ccc(N3CCN(c4ccc(NC(=O)c5ccccc5O)cc4)CC3)cc2)O1

— ChEMBL document CHEMBL4387707, “Structure-Activity Relationships for Itraconazole-Based Triazolone Analogues as Hedgehog Pathway Inhibitors” (J Med Chem, 2019)
